Legend:
[1] = Cytotoxicity against human SH-SY5Y cells assessed as cell viability after 48 hrs; format: functional, cell-based
[2] = tested on: Paracentrotus lividus; experiment: Antimitotic activity against sea urchin embryo free-swimming blastula model assessed as embryo spinning compound treated at 8 to 10 hrs post-fertilization measured after 0.25 to 20 hrs; format: functional, Blastula stage
[3] = tested on: Paracentrotus lividus; experiment: Antimitotic activity against sea urchin embryo model assessed as cleavage arrest of fertilized egg compound treated at 8 to 20 mins post-fertilization and 45 to 55 mins prior to first mitotic cycle completion measured 2.5 to 5.5 hrs post-fertilization; format: functional
Procedure, shortened: (§1)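 Fertilized eggs are exposed 8–20 min after fertilization to 2-fold decreasing concentrations. Stocks are 10 mM in DMSO, then diluted 10-fold in 95% EtOH; final DMSO is at most 0.05% and EtOH at most 1%. Embryos are kept as a monolayer, up to 2000 embryos/mL, in filtered seawater at room temperature. The value is the threshold concentration giving cleavage alteration, embryo death before hatching or full mitotic arrest. Duplicates were run.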

[4] = tested on: Paracentrotus lividus; experiment: Antimitotic activity against sea urchin embryo model assessed as cleavage alteration of fertilized egg compound treated at 8 to 20 mins post-fertilization and 45 to 55 mins prior to first mitotic cycle completion measured 2.5 to 5.5 hrs post-fertilization; format: functional; procedure, shortened: as §1

## COc1ccc(-n2nncc2-c2cc(OC)c(OC)c(OC)c2)cc1
[1]
  IC50: > 1000 nM
[2]
  EC: >4 µM
[3]
  EC: 4 µM
[4]
  EC: 1 µM

Source: ChEMBL document CHEMBL3102739, “Synthesis and antiproliferative activity of conformationally restricted 1,2,3-triazole analogues of combretastatins in the sea urchin embryo model and against human cancer cell lines” (Bioorg Med Chem, 2014)
